Laboratory results reported in ChEMBL document CHEMBL3272290, “Contragestational agents. 1. Steroidal O-aryloximes” (J Med Chem, 1977).

These molecules were tested on Rattus norvegicus (assay: Antifertility activity in Wistar rat assessed as inhibition of preimplantive gestation by measuring resorptions at 2.5 mg/kg, po administered in days 9 to 12 of pregnancy measured on day 21).
Format: functional
Design: scale not given: the % may be the effect or the level left
Outline: (§1)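 Groups of five pregnant female Wistar-derived rats dosed orally on days 9–12 of pregnancy, in sesame oil at 0.5 mL per 200 g body weight. Read-out was the percentage of resorptions.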
In the case of `CC(=O)O[C@H]1CC[C@H]2[C@@H]3CC[C@H]4C/C(=N/Oc5ccc([N+](=O)[O-])cc5)[C@H](Br)C[C@]4(C)[C@H]3CC[C@]12C`, the Activity is reported as 100%. Molecule `CC12CC[C@H]3[C@@H](CC[C@H]4C/C(=N/Oc5ccc([N+](=O)[O-])cc5)[C@H](Cl)C[C@@]43C)[C@@H]1CCC2=O` (single isomer, unassigned) has an Activity of 100%. In the case of `C[C@]12CC/C(=N\Oc3ccc([N+](=O)[O-])cc3)C[C@@H]1CC[C@@H]1[C@@H]2CC[C@]2(C)[C@@H](O)CC[C@@H]12`, the Activity is reported as 100%. With `C[C@]12C[C@@H](Br)/C(=N\Oc3ccc([N+](=O)[O-])cc3)C[C@@H]1CC[C@@H]1[C@@H]2CC[C@]2(C)[C@@H](O)CC[C@@H]12` the Activity was 100%. `C[C@]12C[C@@H](Br)/C(=N\Oc3ccc([N+](=O)[O-])cc3)C[C@@H]1CC[C@@H]1[C@@H]2CC[C@]2(C)C(=O)CC[C@@H]12` showed an Activity of 100%.

Each molecule was assayed on Rattus norvegicus (assay: Antifertility activity in Wistar rat assessed as inhibition of preimplantive gestation by measuring resorptions at 5 mg/kg, po administered in days 9 to 12 of pregnancy measured on day 21).
Format: functional
Design: scale not given: the % may be the effect or the level left
Outline: as §1
With `C[C@]12C[C@@H](Cl)/C(=N\Oc3ccc([N+](=O)[O-])cc3)C[C@@H]1CC[C@@H]1[C@@H]2CC[C@]2(C)[C@@H](O)CC[C@@H]12` the Activity was 100%. Molecule `CCCCCCC(=O)O[C@H]1CC[C@H]2[C@@H]3CC[C@H]4C/C(=N/Oc5ccc([N+](=O)[O-])cc5)CC[C@]4(C)[C@H]3CC[C@]12C` has an Activity of 100%. `C[C@]12CC/C(=N\Oc3ccc([N+](=O)[O-])cc3)C[C@@H]1CC[C@@H]1[C@@H]2CC[C@]2(C)C(=O)CC[C@@H]12` was tested, and the Activity was 100%.

The molecules below were run on Rattus norvegicus (assay: Antifertility activity in Wistar rat assessed as inhibition of preimplantive gestation by measuring resorptions at 40 mg/kg, po administered in days 9 to 12 of pregnancy measured on day 21).
Format: functional
Design: scale not given: the % may be the effect or the level left
Outline: as §1
`C[C@]12CC/C(=N\Oc3ccc(C#N)cc3)C[C@@H]1CC[C@@H]1[C@@H]2CC[C@]2(C)[C@@H](O)CC[C@@H]12` showed an Activity of 12.9%. `CC(=O)O[C@H]1CC[C@H]2[C@@H]3CCC4C/C(=N/Oc5ccc([N+](=O)[O-])cc5)C=C[C@]4(C)[C@H]3CC[C@]12C` (stereo not given in full) gave an Activity of 2%. Work on `C[C@]12CC/C(=N\Oc3ccc([N+](=O)[O-])cc3)C[C@@H]1CC[C@@H]1[C@@H]2CC[C@]2(C)[C@@H](O[N+](=O)[O-])CC[C@@H]12` yielded an Activity of 30.8%. `CC(=O)O[C@H]1CC[C@H]2[C@@H]3CC[C@H]4C/C(=N/Nc5ccc([N+](=O)[O-])cc5)CC[C@]4(C)[C@H]3CC[C@]12C` gave an Activity of 7.7%. `C[C@@]12CCC[C@H]1[C@@H]1CC[C@H]3C/C(=N/Oc4ccc([N+](=O)[O-])cc4)CC[C@]3(C)[C@H]1CC2` gave an Activity of 0%. `C#C[C@]1(O)CC[C@H]2[C@@H]3CCC4=C/C(=N/Oc5ccc([N+](=O)[O-])cc5)CC[C@@H]4[C@H]3CC[C@@]21C` gave an Activity of 25%. `CC(=O)O[C@H]1CC[C@H]2[C@@H]3CC[C@H]4C/C(=N/Oc5ccc([N+](=O)[O-])cc5)C[C@H](C)[C@]4(C)[C@H]3CC[C@]12C` showed an Activity of 5.8%. `C[C@]12CC[C@H]3[C@@H](CCC4=C/C(=N/Oc5ccccc5)CC[C@@H]43)[C@@H]1CC[C@@H]2O` showed an Activity of 100%. `C[C@]12CC/C(=N\Oc3ccc([N+](=O)[O-])cc3)C[C@H]1CC[C@@H]1[C@@H]2CC[C@]2(C)[C@@H](O)CC[C@@H]12` gave an Activity of 10.9%. `C[C@]12CC/C(=N\Oc3ccc([N+](=O)[O-])cc3)C[C@@H]1CC[C@@H]1[C@@H]2CC[C@@]2(C)[C@H]1CC[C@]2(C)O` gave an Activity of 14.7%. `C[C@]12CC[C@H]3[C@@H](CC[C@H]4C/C(=N/Oc5ccc([N+](=O)[O-])cc5[N+](=O)[O-])CC[C@@H]43)[C@@H]1CC[C@@H]2O` showed an Activity of 16.4%. In the case of `C[C@]12CC/C(=N\Oc3ccc([N+](=O)[O-])cn3)C[C@@H]1CC[C@@H]1[C@@H]2CC[C@]2(C)[C@@H](O)CC[C@@H]12`, the Activity is reported as 6%. With `C[C@]12CC/C(=N\OCc3ccc(Br)c(O)c3)C[C@@H]1CC[C@@H]1[C@@H]2CC[C@]2(C)[C@@H](O)CC[C@@H]12` the Activity was 8.8%. For `C[C@]12CC/C(=N\Oc3ccc([N+](=O)[O-])cc3)C[C@@H]1CC[C@@H]1[C@@H]2CC[C@]2(C)[C@@H](N)CC[C@@H]12`, the Activity was 2%. Work on `CC(=O)O[C@H]1CC[C@H]2[C@@H]3CC[C@H]4C/C(=N/Sc5ccc([N+](=O)[O-])cc5)CC[C@]4(C)[C@H]3CC[C@]12C` yielded an Activity of 7.5%. `Cc1cc(O/N=C2\CC[C@@]3(C)[C@@H](CC[C@@H]4[C@@H]3CC[C@]3(C)[C@@H](O)CC[C@@H]43)C2)ccc1[N+](=O)[O-]` gave an Activity of 13.1%. For `CC(=O)O[C@H]1CC[C@H]2[C@@H]3CC[C@H]4CC(=O)CC[C@]4(C)[C@H]3CC[C@]12C`, the Activity was 5%. Work on `Cc1cc([N+](=O)[O-])ccc1O/N=C1\CC[C@@]2(C)[C@@H](CC[C@@H]3[C@@H]2CC[C@]2(C)[C@@H](O)CC[C@@H]32)C1` yielded an Activity of 5.7%. `C[C@]1(O)CC[C@H]2[C@@H]3CC[C@H]4C/C(=N/Oc5ccc([N+](=O)[O-])cc5[N+](=O)[O-])CC[C@@H]4[C@H]3CC[C@@]21C` showed an Activity of 9.5%. For `C[C@]12CC[C@H]3[C@@H](CCC4=C/C(=N/Oc5ccccn5)CC[C@@]43C)[C@@H]1CC[C@@H]2O`, the Activity was 75.9%. `C[C@]12CC/C(=N\Oc3ccc([N+](=O)[O-])cc3)C[C@@H]1CC[C@@H]1[C@@H]2CC[C@@]2(C)[C@H]1CCC21SCCS1` showed an Activity of 4%. Work on `C[C@]12CC/C(=N\OCc3ccccc3)C[C@@H]1CC[C@@H]1[C@@H]2CC[C@]2(C)[C@@H](O)CC[C@@H]12` yielded an Activity of 13.3%. `CC(=O)O[C@H]1CC[C@H]2[C@@H]3CC[C@H]4C/C(=N/Oc5ccccc5[N+](=O)[O-])CC[C@]4(C)[C@H]3CC[C@]12C` showed an Activity of 4%. Molecule `C[C@]12CC[C@H]3[C@@H](CCC4=C/C(=N/Oc5ccccc5[N+](=O)[O-])CC[C@@H]43)[C@@H]1CC[C@@H]2O` has an Activity of 11.9%. For `C#C[C@]1(O)CC[C@H]2[C@@H]3CC[C@H]4C/C(=N/Oc5ccc([N+](=O)[O-])cc5)CC[C@]4(C)[C@H]3CC[C@@]21C`, the Activity was 76.9%. For `CC(=O)[C@H]1CC[C@H]2[C@@H]3CC[C@H]4C/C(=N/Oc5ccc([N+](=O)[O-])cc5)CC[C@]4(C)[C@H]3CC[C@]12C`, the Activity was 4%. Work on `C[C@]12CC[C@H]3[C@@H](CCC4=C/C(=N/Oc5ccc([N+](=O)[O-])cc5)CC[C@@]43C)[C@@H]1CC[C@@H]2O` yielded an Activity of 93.8%. With `C[C@]12CC/C(=N\Oc3ccc(C(F)(F)F)cc3)C[C@@H]1CC[C@@H]1[C@@H]2CC[C@]2(C)[C@@H](O)CC[C@@H]12` the Activity was 4.8%. Work on `C[C@]12CC/C(=N\Oc3ccc([N+](=O)[O-])cc3[N+](=O)[O-])C[C@@H]1CC[C@@H]1[C@@H]2CC[C@]2(C)[C@@H](O)CC[C@@H]12` yielded an Activity of 8.2%. Work on `C[C@]12CC/C(=N\Oc3ccccn3)C[C@@H]1CC[C@@H]1[C@@H]2CC[C@]2(C)[C@@H](O)CC[C@@H]12` yielded an Activity of 0%. Molecule `C[C@]12CC/C(=N\Oc3ccccc3)C[C@@H]1CC[C@@H]1[C@@H]2CC[C@]2(C)[C@@H](O)CC[C@@H]12` has an Activity of 1.9%. Molecule `C[C@]12CC/C(=N\Oc3ccc([N+](=O)[O-])cc3[N+](=O)[O-])C[C@H]1CC[C@@H]1[C@@H]2CC[C@]2(C)[C@@H](O)CC[C@@H]12` has an Activity of 5.4%. `C[C@]12CC[C@H]3[C@@H](CC[C@H]4C/C(=N/Oc5ccc([N+](=O)[O-])cc5)CC[C@@H]43)[C@@H]1CC[C@@H]2O` gave an Activity of 9.8%. With `C[C@]12CC[C@H]3[C@@H](CCC4=C/C(=N/Oc5ccc(C(F)(F)F)cc5)CC[C@@]43C)[C@@H]1CC[C@@H]2O` the Activity was 11.8%. For `C[C@]12CC/C(=N\Oc3ccccc3)C[C@H]1CC[C@@H]1[C@@H]2CC[C@]2(C)[C@@H](O)CC[C@@H]12`, the Activity was 11.9%. Molecule `C[C@]12CC/C(=N\Oc3ccc([N+](=O)[O-])cc3Cl)C[C@@H]1CC[C@@H]1[C@@H]2CC[C@]2(C)[C@@H](O)CC[C@@H]12` has an Activity of 5.8%.

Each molecule was assayed on Rattus norvegicus (assay: Antifertility activity in Wistar rat assessed as inhibition of preimplantive gestation by measuring resorptions at 20 mg/kg, po administered in days 9 to 12 of pregnancy measured on day 21).
Format: functional
Design: scale not given: the % may be the effect or the level left
Outline: as §1
With `C[C@]12CC[C@H]3[C@@H](CCC4=C/C(=N/Oc5ccc([N+](=O)[O-])cc5)C=C[C@@]43C)[C@@H]1CC[C@@H]2O` the Activity was 6%. `C[C@]12CC[C@H]3[C@@H](CCC4=C/C(=N/Oc5ccc([N+](=O)[O-])cc5[N+](=O)[O-])C=C[C@@]43C)[C@@H]1CC[C@@H]2O` gave an Activity of 92.6%. `C[C@]12CC[C@H]3[C@@H](CCC4=C/C(=N/Oc5ccc([N+](=O)[O-])cc5[N+](=O)[O-])CC[C@@H]43)[C@@H]1CC[C@@H]2O` gave an Activity of 100%. Molecule `C[C@]12CC/C(=N\Oc3ccc([N+](=O)[O-])cc3[N+](=O)[O-])C=C1CC[C@@H]1[C@@H]2CC[C@@]2(C)[C@H]1CC[C@]2(C)O` has an Activity of 2.2%. For `C[C@]12CC[C@H]3[C@@H](CCC4=C/C(=N/Oc5ccc([N+](=O)[O-])cc5)CC[C@@H]43)[C@@H]1CC[C@@H]2O`, the Activity was 63.9%. Molecule `C[C@]12CC[C@H]3[C@@H](CCC4=C/C(=N/Oc5ccccn5)CC[C@@H]43)[C@@H]1CC[C@@H]2O` has an Activity of 100%.
